In ChEMBL document CHEMBL4680326, “Hit-to-lead optimization on aryloxybenzamide derivative virtual screening hit against SIRT” (Bioorg Med Chem, 2021):
pIC50: −log10 of the molar value.

Experiments:
[1] = target: T1, NAD-dependent protein deacetylase sirtuin-2 (Homo sapiens) (UniProt Q8IXJ6); assay: Inhibition of recombinant N-terminal tagged human SIRT2 expressed in Escherichia coli at 100 uM using Fluor De Lys SIRT2 as substrate preincubated for 30 mins followed by substrate addition and measured after 1 hr in presence of NAD+ by fluorescence assay relative to control; settings: time 90.0 min
T1 sequence (whole entry): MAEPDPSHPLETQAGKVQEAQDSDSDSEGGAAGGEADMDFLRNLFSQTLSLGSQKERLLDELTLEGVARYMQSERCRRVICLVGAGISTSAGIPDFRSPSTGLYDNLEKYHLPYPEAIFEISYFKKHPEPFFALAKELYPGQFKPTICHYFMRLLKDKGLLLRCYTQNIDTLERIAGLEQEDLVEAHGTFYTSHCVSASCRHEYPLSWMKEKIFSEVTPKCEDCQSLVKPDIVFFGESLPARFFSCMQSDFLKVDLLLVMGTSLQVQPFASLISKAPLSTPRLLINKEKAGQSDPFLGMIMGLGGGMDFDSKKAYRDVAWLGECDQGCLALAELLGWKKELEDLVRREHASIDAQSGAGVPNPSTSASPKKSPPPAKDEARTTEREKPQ
Procedure, shortened: (§1)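 Human recombinant SIRT enzyme and compound (1% v/v final DMSO) in SIRT assay buffer were preincubated at 37 °C for 30 min. NAD⁺ and Fluor de Lys deacetylase substrate were then added. Fluorescence was read at excitation 360 nm, emission 460 nm. % inhibition was taken from inhibited wells relative to control wells.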

[2] = target: T2, NAD-dependent protein deacetylase sirtuin-1 (Homo sapiens) (UniProt Q96EB6); assay: Inhibition of recombinant N-terminal tagged human SIRT1 expressed in Escherichia coli at 100 uM using Fluor De Lys SIRT1 as substrate preincubated for 30 mins followed by substrate addition and measured after 1 hr in presence of NAD+ by fluorescence assay relative to control; settings: time 90.0 min; procedure, shortened: as §1
T2 sequence (whole entry): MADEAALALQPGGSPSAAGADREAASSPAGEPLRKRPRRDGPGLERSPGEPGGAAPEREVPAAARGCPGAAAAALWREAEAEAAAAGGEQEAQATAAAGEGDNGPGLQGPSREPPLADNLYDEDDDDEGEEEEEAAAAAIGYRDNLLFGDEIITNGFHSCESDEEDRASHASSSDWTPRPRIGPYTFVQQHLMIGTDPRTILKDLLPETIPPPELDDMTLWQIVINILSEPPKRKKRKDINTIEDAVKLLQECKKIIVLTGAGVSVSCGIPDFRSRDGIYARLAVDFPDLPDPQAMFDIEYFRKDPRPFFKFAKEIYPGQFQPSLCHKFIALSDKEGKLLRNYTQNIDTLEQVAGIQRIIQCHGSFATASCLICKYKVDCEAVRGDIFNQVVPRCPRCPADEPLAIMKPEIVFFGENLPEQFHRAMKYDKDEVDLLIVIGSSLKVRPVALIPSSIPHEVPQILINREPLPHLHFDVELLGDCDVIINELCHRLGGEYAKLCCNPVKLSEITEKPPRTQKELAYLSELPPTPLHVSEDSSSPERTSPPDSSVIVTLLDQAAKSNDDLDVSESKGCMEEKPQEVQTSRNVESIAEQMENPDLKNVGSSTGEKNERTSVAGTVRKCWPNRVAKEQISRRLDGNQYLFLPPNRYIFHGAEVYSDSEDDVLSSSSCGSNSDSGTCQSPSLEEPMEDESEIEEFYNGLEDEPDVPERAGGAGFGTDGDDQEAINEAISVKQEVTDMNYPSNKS

[3] = system: MCF7; assay: Cytotoxicity against human MCF7 cells assessed as reduction in cell viability measured after 48 hrs by MTT assay; format: functional, cell-based; settings: MCF7, 48 h
Procedure, shortened: (§2)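 MCF-7 cells were grown in DMEM with 10% FBS and 1% penicillin–streptomycin to 70% confluency. 180 µl of a 5 × 10⁴ cells/ml suspension was seeded per well and held 24 h at 37 °C in 5% CO₂. Cells were exposed to 1, 10, 25, 50, 100 or 200 µM, then treated with MTT (5 mg/ml) for 4 h and read at 540 nm. Untreated cells served as control. Done in triplicate; IC50 from linear regression of concentration vs % viable cells.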

[4] = system: MCF7; assay: Cytotoxicity against human MCF7 cells assessed as reduction in cell viability measured after 72 hrs by MTT assay; format: functional, cell-based; settings: MCF7, 72 h; procedure, shortened: as §2
[5] = target: T2, NAD-dependent protein deacetylase sirtuin-1 (Homo sapiens); assay: Inhibition of recombinant N-terminal tagged human SIRT1 expressed in Escherichia coli at 300 uM using Fluor De Lys SIRT1 as substrate preincubated for 30 mins followed by substrate addition and measured after 1 hr in presence of NAD+ by fluorescence assay relative to control; settings: time 90.0 min; procedure, shortened: as §1
[6] = target: T1, NAD-dependent protein deacetylase sirtuin-2 (Homo sapiens); assay: Inhibition of recombinant N-terminal tagged human SIRT2 expressed in Escherichia coli at 300 uM using Fluor De Lys SIRT2 as substrate preincubated for 30 mins followed by substrate addition and measured after 1 hr in presence of NAD+ by fluorescence assay relative to control; settings: time 90.0 min; procedure, shortened: as §1
[7] = target: T3, NAD-dependent protein deacetylase sirtuin-3, mitochondrial (Homo sapiens) (UniProt Q9NTG7); assay: Inhibition of recombinant N-terminal tagged human SIRT3 (102 to 399 residues) expressed in Escherichia coli at 300 uM using Fluor De Lys SIRT2 as substrate preincubated for 30 mins followed by substrate addition and measured after 1 hr in presence of NAD+ by fluorescence assay relative to control; settings: time 90.0 min; procedure, shortened: as §1
T3 sequence (whole entry): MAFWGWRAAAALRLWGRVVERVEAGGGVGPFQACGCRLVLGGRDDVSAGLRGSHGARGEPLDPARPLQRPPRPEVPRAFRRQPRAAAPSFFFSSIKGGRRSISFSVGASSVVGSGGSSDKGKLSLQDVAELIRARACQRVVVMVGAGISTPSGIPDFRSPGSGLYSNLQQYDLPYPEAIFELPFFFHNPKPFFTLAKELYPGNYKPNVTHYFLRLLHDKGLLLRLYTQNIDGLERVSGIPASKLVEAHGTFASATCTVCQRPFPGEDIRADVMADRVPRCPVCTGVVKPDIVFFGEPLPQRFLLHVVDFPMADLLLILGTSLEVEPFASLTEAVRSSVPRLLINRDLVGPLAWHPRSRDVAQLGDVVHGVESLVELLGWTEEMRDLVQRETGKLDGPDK

## CC(=O)c1ccc(NC(=O)c2cccc(Oc3ccccc3)c2)cc1
[1]
  inhibition: 11.1%

## ON=C(c1cccc(Oc2ccccc2)c1)N1CCc2ccccc2C1
[2]
  inhibition: 47.2%
[1]
  inhibition: 51.6%
[3]
  pIC50: 4.39
[4]
  pIC50: 4.48

## O=C(Nc1ccc2ccccc2c1)c1cccc(Oc2ncccn2)c1
[2]
  inhibition: 36.1%
[1]
  inhibition: 17.1%

## CC(C)N1CCN(C(=O)c2cccc(Oc3ccccc3)c2)CC1
[2]
  inhibition: 48.1%
[3]
  pIC50: 3.33
[4]
  pIC50: 3.49

## CC(=O)c1ccc(NC(=O)c2ccc(Oc3ccccc3)cc2)cc1
[2]
  inhibition: 36.1%

## Cc1ccc(Oc2cccc(C(=O)N[C@@H](C)c3ccccc3)c2)nn1
[5]
  inhibition: 31.4%
[6]
  inhibition: 42.5%
[7]
  inhibition: 18.2%
[3]
  pIC50: 3.48
[4]
  pIC50: < 3.00

## O=C(c1cccc(Oc2ccccc2)c1)N1CCc2ccccc2C1
[2]
  inhibition: 56.5%
[1]
  inhibition: 10.8%
[3]
  pIC50: 3.80
[4]
  pIC50: 3.83

## NC(=O)c1ccc(NC(=O)c2ccc(Oc3ccccc3)cc2)cc1
[2]
  inhibition: 46%
[3]
  pIC50: 3.28
[4]
  pIC50: 3.45

## O=C(c1ccc(Oc2ccccc2)cc1)N1CCc2ccccc2C1
[2]
  inhibition: 21.5%

## Cc1ccc(C(=O)Nc2ccc(S(=O)(=O)O)c3cc(S(=O)(=O)O)cc(S(=O)(=O)O)c23)cc1NC(=O)c1cccc(NC(=O)Nc2cccc(C(=O)Nc3cc(C(=O)Nc4ccc(S(=O)(=O)O)c5cc(S(=O)(=O)O)cc(S(=O)(=O)O)c45)ccc3C)c2)c1
[1]
  inhibition: 98.4%
